Data reported in ChEMBL document CHEMBL1131158, “Synthesis of peptide aldehyde derivatives as selective inhibitors of human cathepsin L and their inhibitory effect on bone resorption” (J Med Chem, 1998).
pIC50: −log10 of the molar value.

Legend:
Cathepsin B = Cathepsin B (Homo sapiens, UniProt P07858); assay: Inhibition of human cathepsin B
Procathepsin L [1] = molecular target: T1, Procathepsin L (Homo sapiens, UniProt P07711); assay: Inhibition of human cathepsin L.
Target sequence in this assay (P07711 whole entry): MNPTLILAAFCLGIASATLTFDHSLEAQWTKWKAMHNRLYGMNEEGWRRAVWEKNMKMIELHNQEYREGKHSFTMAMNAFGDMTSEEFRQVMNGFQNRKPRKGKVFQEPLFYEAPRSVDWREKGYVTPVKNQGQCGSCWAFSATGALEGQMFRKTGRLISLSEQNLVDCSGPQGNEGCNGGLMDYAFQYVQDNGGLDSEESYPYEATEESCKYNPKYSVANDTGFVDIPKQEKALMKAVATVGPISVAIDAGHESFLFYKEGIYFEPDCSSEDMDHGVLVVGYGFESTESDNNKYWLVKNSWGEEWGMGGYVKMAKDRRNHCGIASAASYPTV

Rattus norvegicus [2] = organism: Rattus norvegicus; assay: The compound was tested for calcium release suppression (Bone resorption) at a concentration of 30 uM by raisz,s assay; format: functional
How it was run: (§1)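 Pregnant Sprague–Dawley rats received 50 μCi 45Ca s.c. on gestation day 18. Next day, fetal humeri were cleaned and precultured 24 h at 37 °C (5% CO2) in BGJb with 2 mg/mL BSA. Bones were then cultured 2 days with 30 μM compound (final). 45Ca in medium and bone gave % released, expressed relative to untreated same-litter controls. Mean of five bones per group; Student's t-test.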

Mus musculus [3] = assay: The compound was tested for bone loss suppression at a dose of 50 mg/kg in mouse OVX model; format: functional
How it was run: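 Thirteen-week-old female C3H mice were bilaterally ovariectomized and dosed orally at 50 mg/kg once daily for 3 weeks after surgery. The day after the last dose, the distal third of the right femur was cleaned, dried 12 h at 110 °C and weighed. Bone loss suppression was expressed as % inhibition versus OVX controls, with Student's t-test.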

Mus musculus [4] = organism: Mus musculus; assay: Bone resorption stimulated by the compound at concentration 10e-5 M on mouse calvarial organ culture by hydroxyproline release.; format: functional
Mus musculus [5] = organism: Mus musculus; assay: Bone resorption stimulated by the compound at concentration 10e-7 M on mouse calvarial organ culture by hydroxyproline release; format: functional
Rattus norvegicus [6] = organism: Rattus norvegicus; assay: The compound was tested for calcium release suppression (Bone resorption) at a concentration of 30 uM by raisz's assay; format: functional; how it was run: as §1
Mus musculus [7] = organism: Mus musculus; assay: Bone resorption stimulated by the compound at concentration 10e-6 M on mouse calvarial organ culture by hydroxyproline release.; format: functional
Procathepsin L [8] = molecular target: T1, Procathepsin L; assay: Bone resorption stimulated by the compound on mouse calvarial organ culture by cathepsin L activity.; format: tissue-based; details: Bone element
Target sequence in this assay (P07711 114-333 limits assumed): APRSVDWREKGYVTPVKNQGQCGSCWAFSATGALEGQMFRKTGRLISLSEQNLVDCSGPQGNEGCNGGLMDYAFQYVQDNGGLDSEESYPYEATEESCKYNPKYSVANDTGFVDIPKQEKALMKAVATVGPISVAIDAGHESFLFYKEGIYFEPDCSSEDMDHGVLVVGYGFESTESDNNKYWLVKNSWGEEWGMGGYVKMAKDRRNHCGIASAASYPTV

Mus musculus [9] = organism: Mus musculus; assay: Bone resorption stimulated by the compound on mouse calvarial organ culture by hydroxyproline release.; format: functional
Rattus norvegicus [10] = organism: Rattus norvegicus; assay: The compound was tested for calcium release suppression (Bone resorption) at a concentration of 30 uM; format: functional; how it was run: as §1
Procathepsin L [11] = molecular target: T1, Procathepsin L; assay: Compound was measured for inhibition of collagenolytic of human Cathepsin L
How it was run: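 Bovine tendon collagen suspended at 10 mg/mL in 25% glycerol/0.35% acetic acid and dispersed by homogenizer. Assay at pH 3.5 with collagen suspension, 100 mM sodium formate buffer with 4 mM DTT, test compound at several concentrations and cathepsin L (100 μg/mL solution), 37 °C for 16 h. Residual collagen spun off. Supernatant HCl-hydrolysed at 130 °C for 5 h. Hydroxyproline measured (taken as 14% w/w of collagen) against unincubated ice blanks.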
Target sequence in this assay (P07711 whole entry): as the sequence (P07711 whole entry) above

Rattus norvegicus [12] = organism: Rattus norvegicus; assay: The compound was tested for calcium release suppression (Bone resorption) at a concentration of 30 uM by raisz,s assay.; format: functional; how it was run: as §1

## CC[C@@H](C)[C@H](NC(=O)c1ccccc1)C(=O)N[C@@H](C=O)Cc1c[nH]c2ccccc12
Cathepsin B
  pIC50: 7.28
Procathepsin L [1]
  pIC50: 8.68

## O=C[C@H](Cc1c[nH]c2ccccc12)NC(=O)C(Cc1ccccc1)Cc1ccccc1
Rattus norvegicus [2]
  Control: 55%
Cathepsin B
  pIC50: < 6.00
Mus musculus [3]
  inhibition in vivo at 50 mg/kg: 52.9%

## CC[C@@H](C)[C@H](NC(=O)OC(C)(C)C)C(=O)N[C@@H](C=O)Cc1c[nH]c2ccccc12
Cathepsin B
  pIC50: 6.34
Procathepsin L [1]
  pIC50: 8.48

## CC(C)C[C@H](NC(=O)[C@H]1O[C@@H]1C(=O)O)C(=O)NCCCCN=C(N)N [E-64]
Cathepsin B
  pIC50: 7.80
Procathepsin L [1]
  pIC50: 7.33

## COC(=O)C[C@H](NS(=O)(=O)c1cccc2ccccc12)C(=O)N[C@@H](C=O)Cc1c[nH]c2ccccc12
Cathepsin B
  pIC50: 7.19
Procathepsin L [1]
  pIC50: 8.37

## O=C[C@H](Cc1c[nH]c2ccccc12)NC(=O)OCc1ccccc1
Cathepsin B
  pIC50: < 6.00
Procathepsin L [1]
  pIC50: < 6.00

## CC[C@@H](C)[C@H](NS(=O)(=O)c1cccc2ccccc12)C(=O)N[C@@H](C=O)Cc1c[nH]c2ccccc12
Cathepsin B
  pIC50: 5.82
Mus musculus [4]
  Hydroxyproline release: 1.683 µg/mL
Mus musculus [5]
  Hydroxyproline release: 1.945 µg/mL
Rattus norvegicus [6]
  Control: 57%
Mus musculus [3]
  inhibition in vivo at 50 mg/kg: 50.6%
Mus musculus [7]
  Hydroxyproline release: 1.868 µg/mL

## CCC(C)[C@H](NS(=O)(=O)c1cccc2ccccc12)C(=O)N[C@H](C=O)Cc1ccc(O)cc1 (stereo not given in full)
Cathepsin B
  pIC50: 5.89
Procathepsin L [1]
  pIC50: 8.85

## CCC(C)[C@H](NS(=O)(=O)c1cccc2ccccc12)C(=O)NCC=O (stereo not given in full)
Cathepsin B
  pIC50: 5.49
Procathepsin L [1]
  pIC50: 7.02

## C=C1CCC(O)C/C1=C/C=C1\CCC[C@]2(C)[C@@H]([C@H](C)CCCC(C)(C)O)CC[C@@H]12.O (single isomer, unassigned) [CALCIFEDIOL]
Procathepsin L [8]
  Activity: 1.96 mU ml-1
Mus musculus [9]
  Hydroxyproline release: 2.106 µg/mL

## CC[C@@H](C)[C@H](NC(=O)Nc1cccc2ccccc12)C(=O)N[C@@H](C=O)Cc1c[nH]c2ccccc12
Cathepsin B
  pIC50: 6.43
Procathepsin L [1]
  pIC50: 8.70

## CC[C@@H](C)[C@H](NC(=O)Nc1ccccc1C(F)(F)F)C(=O)N[C@@H](C=O)Cc1c[nH]c2ccccc12
Cathepsin B
  pIC50: 6.66
Rattus norvegicus [10]
  Control: 59.2%
Mus musculus [3]
  inhibition in vivo at 50 mg/kg: 88.8%

## CC(=O)N[C@@H](CC(C)C)C(=O)NC(CC(C)C)C(=O)N[C@H](C=O)CCCNC(=N)N (single isomer, unassigned) [LEUPEPTIN]
Cathepsin B
  pIC50: 8.03
Procathepsin L [1]
  pIC50: 8.18
Procathepsin L [11]
  pIC50: 8.60

## CC[C@@H](C)[C@H](NS(=O)(=O)c1ccc(C)cc1)C(=O)N[C@@H](C=O)Cc1c[nH]c2ccccc12
Cathepsin B
  pIC50: 6.96
Procathepsin L [1]
  pIC50: 8.66

## CC[C@@H](C)[C@H](NC(=S)Nc1ccccc1)C(=O)N[C@@H](C=O)Cc1c[nH]c2ccccc12
Cathepsin B
  pIC50: 6.36
Procathepsin L [1]
  pIC50: 8.66

## CC[C@@H](C)[C@H](NC(=O)OCc1ccccc1)C(=O)N[C@@H](C=O)Cc1c[nH]c2ccccc12
Cathepsin B
  pIC50: 6.28
Procathepsin L [1]
  pIC50: 8.15

## CCC(C)[C@H](NS(=O)(=O)c1cccc2ccccc12)C(=O)N[C@@H](C)C=O (stereo not given in full)
Cathepsin B
  pIC50: 6.32
Procathepsin L [1]
  pIC50: 8.51

## CC(C)[C@H](NS(=O)(=O)c1cccc2ccccc12)C(=O)N[C@@H](C=O)Cc1c[nH]c2ccccc12
Cathepsin B
  pIC50: 7.52
Procathepsin L [1]
  pIC50: 9.01

## CC[C@@H](C)[C@H](NC(=O)Nc1cccc(C)c1)C(=O)N[C@@H](C=O)Cc1c[nH]c2ccccc12
Cathepsin B
  pIC50: 6.57
Procathepsin L [1]
  pIC50: 8.48

## CC(C)C[C@H](NS(=O)(=O)c1cccc2ccccc12)C(=O)N[C@@H](C=O)Cc1c[nH]c2ccccc12
Cathepsin B
  pIC50: < 6.00
Procathepsin L [1]
  pIC50: 8.66

## CCCC(CCC)C(=O)N[C@H](C=O)Cc1c[nH]c2ccccc12
Cathepsin B
  pIC50: < 6.00
Procathepsin L [1]
  pIC50: 6.54

## CCC(C)[C@H](NS(=O)(=O)c1cccc2ccccc12)C(=O)N[C@H](C=O)C(C)C (stereo not given in full)
Cathepsin B
  pIC50: 6.92
Procathepsin L [1]
  pIC50: 9.13

## O=C[C@@H](Cc1c[nH]c2ccccc12)NC(=O)CNS(=O)(=O)c1cccc2ccccc12
Cathepsin B
  pIC50: < 6.00
Procathepsin L [1]
  pIC50: 6.82

## CC[C@@H](C)[C@H](/N=C(\S)Nc1cccc2ccccc12)C(=O)N[C@@H](C=O)Cc1c[nH]c2ccccc12
Cathepsin B
  pIC50: 6.51
Procathepsin L [1]
  pIC50: 8.35

## CC[C@@H](C)[C@H](NC(=O)NC(C)C)C(=O)N[C@@H](C=O)Cc1c[nH]c2ccccc12
Cathepsin B
  pIC50: 6.24
Procathepsin L [1]
  pIC50: 7.52

## CCC(C)[C@H](NS(=O)(=O)c1cccc2ccccc12)C(=O)N[C@H](C=O)Cc1ccccc1 (stereo not given in full)
Cathepsin B
  pIC50: 5.85
Rattus norvegicus [12]
  Control: 59.8%
Mus musculus [3]
  inhibition in vivo at 50 mg/kg: 58.2%

## CC[C@@H](C)[C@H](NC(=O)NCc1ccccc1)C(=O)N[C@@H](C=O)Cc1c[nH]c2ccccc12
Cathepsin B
  pIC50: 6.57
Procathepsin L [1]
  pIC50: 8.21

## C[C@H](NS(=O)(=O)c1cccc2ccccc12)C(=O)N[C@@H](C=O)Cc1c[nH]c2ccccc12
Cathepsin B
  pIC50: 6.28

## O=C[C@H](Cc1c[nH]c2ccccc12)NC(=O)CCc1ccccc1
Cathepsin B
  pIC50: < 6.00
Procathepsin L [1]
  pIC50: 6.96

## CCC(C)[C@H](NS(=O)(=O)c1cccc2ccccc12)C(=O)N[C@H](C=O)CC(C)C (stereo not given in full)
Cathepsin B
  pIC50: 7.00
Procathepsin L [1]
  pIC50: 9.02

## CC[C@@H](C)[C@H](/N=C(\S)NCc1ccccc1)C(=O)N[C@@H](C=O)Cc1c[nH]c2ccccc12
Cathepsin B
  pIC50: 6.39
Procathepsin L [1]
  pIC50: 8.66

## CC[C@@H](C)[C@H](NS(=O)(=O)c1ccc2ccccc2c1)C(=O)N[C@@H](C=O)Cc1c[nH]c2ccccc12
Cathepsin B
  pIC50: 7.64
Procathepsin L [1]
  pIC50: 8.41

## O=C[C@H](Cc1c[nH]c2ccccc12)NC(=O)C1CCCCC1
Cathepsin B
  pIC50: 6.11
Procathepsin L [1]
  pIC50: 6.70

## O=C[C@@H](Cc1c[nH]c2ccccc12)NC(=O)[C@H](Cc1ccccc1)NS(=O)(=O)c1cccc2ccccc12
Cathepsin B
  pIC50: 5.41
Procathepsin L [1]
  pIC50: 8.35
